Data on three molecules can be found in paper PMC10879835 (Saudi Journal of Biological Sciences, 2024).

A short description of series [1]: Solubility of MG in solid lipids and surfactants. The conditions noted are these: in Labrafil M 2130 CS. The class given is physicochemical. The procedure, abridged: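 1 g of each solid lipid was held in a vial on a magnetic stirrer above its melting point. Test compound was added in increments until saturation, and the amount dissolved was recorded. Samples were filtered through a 0.45 membrane to remove undissolved solid.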

A further series in a line: Anti-oxidant DPPH assay. The settings on record: 30 mins, absorbance at 515 nm. A digest of the protocol:
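Lipid-nanoparticle and solution formulations of the test compound were made as 1 mg/ml stocks in methanol and diluted to 1–50 ug/ml. Ascorbic acid was the control. Each dilution was mixed 1:1 by volume with 200 μM DPPH. Absorbance at 515 nm was read after 30 min against a methanol blank. % inhibition was taken […], and IC50 came from regression of mean % inhibition on log concentration.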
In general terms: The DPPH test is a chemical assay of radical scavenging.

Another series deals with α-glucosidase. In words: α-Glucosidase inhibitory assay. The class given is biochemical. The procedure, abridged:
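Test sample was preincubated 15 min at 37 °C with α-glucosidase solution (1 U/mL in 0.1 M potassium phosphate buffer, pH 6.8). 5 mM p-nitrophenyl-α-D-glucopyranoside solution was added, with a further 15 min incubation. The reaction was stopped with 0.2 M sodium carbonate and read at 405 nm. Acarbose was the positive control. % inhibition came from control and blank absorbances.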

The next series concerns α-amylase. In words: α-Amylase inhibitory assay. In kind it is biochemical. The settings on record: at 100 µg/mL. A digest of the protocol:
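DNS method. Test compound at 25, 50, 100 and 200 µg/ml, or acarbose at 100 µg/ml as reference, was preincubated 30 min with α-amylase diluted in 20 mM sodium phosphate buffer pH 6.9. 1% w/w starch was then added and the mix held 15 min at 37 ± 0.5 °C. The reaction was stopped with DNS reagent and heated 5 min in boiling water, then read at 540 nm. % inhibition was calculated against a no-sample control and a no-enzyme blank.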

As for `O=c1c2cc(O)c(O)cc2oc2cc(O)c([C@@H]3O[C@H](CO)[C@@H](O)[C@H](O)[C@H]3O)c(O)c12` [Mangiferin], the “MG solubility in solid lipid” value in series [1] is 77.63 ± 5.78 mg/g.
Regarding `O=C1O[C@H]([C@@H](O)CO)C(O)=C1O` [AA, ascorbic acid], the “DPPH IC50” value in the series “Anti-oxidant DPPH assay” was found to be 23.33 µg/mL.
With `C[C@H]1O[C@H](O[C@H]2[C@H](O)[C@@H](O)[C@@H](O[C@H]3[C@H](O)[C@@H](O)C(O)O[C@@H]3CO)O[C@@H]2CO)[C@H](O)[C@@H](O)[C@@H]1N[C@H]1C=C(CO)[C@@H](O)[C@H](O)[C@H]1O` (stereo partly shown) [Acarbose], the α-glucosidase inhibition with α-glucosidase stood at 63.43 ± 4.02%. This molecule yielded a α-amylase inhibitory effect in the series with α-amylase of 78.01 ± 7.45%.
